Assay results taken from ChEMBL document CHEMBL4334538, “Mitochondrial Impairment by Cyanine-Based Small Molecules Induces Apoptosis in Cancer Cells” (ACS Med Chem Lett, 2020).
pIC50: −log10 of the molar value. Activity calls are given as the source filed them. The calls are words filed in the database; no cut-off is given here.

Tests used:
HeLa [1] = assay: Cytotoxicity against human HeLa cells assessed as cell killing after 24 hrs by MTT assay; format: functional, cell-based
HeLa [2] = assay: Cytotoxicity against human HeLa cells assessed as cell death at 10 uM after 24 hrs by MTT assay; format: functional, cell-based
HeLa [3] = assay: Cytotoxicity against human HeLa cells assessed as cell viability at 10 uM after 24 hrs by MTT assay relative to control; format: functional; settings: read-out: Activity
HeLa [4] = assay: Induction of cell cycle arrest in human HeLa cells assessed as apoptotic cells at 900 nM after 24 hrs by RNase/PI-staining based flow cytometric analysis (reference value: 1.25%); format: functional
HeLa [5] = assay: Induction of apoptosis in human HeLa cells assessed as early apoptotic cells at 900 nM after 24 hrs by APC-AnnexinV/7-AAD staining based flow cytometric analysis (reference value: 0.2%); format: functional
Procedure, shortened: (§1)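 After 24 h treatment, HeLa cells stained with APC-Annexin V (phosphatidylserine) and 7-AAD (nuclear DNA of necrotic cells), then sorted by flow cytometry into viable, early, late apoptotic and necrotic populations.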

HeLa [6] = assay: Induction of apoptosis in human HeLa cells assessed as reduction in caspase-9 expression at 900 nM after 24 hrs by Western blot analysis relative to control; format: functional
Procedure, shortened: (§2)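 HeLa cells incubated 24 h with compound; whole-cell proteins run on gel electrophoresis and blotted for pro-caspase-3 and pro-caspase-9.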

HeLa [7] = assay: Induction of cell cycle arrest in human HeLa cells assessed as accumulation of cells at S phase at 900 nM after 24 hrs by RNase/PI-staining based flow cytometric analysis (reference value: 13.83%); format: functional
HeLa [8] = assay: Up regulation of Bax expression in human HeLa cells at 900 nM after 24 hrs by Western blot analysis relative to control; format: functional
Procedure, shortened: (§3)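 Western blot of HeLa cellular proteins after 24 h compound treatment; Bcl-2, Bcl-xl and Bax bands quantified relative to control.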

HeLa [9] = assay: Decrease in Bcl-xl expression in human HeLa cells assessed as fold change in fluorescent intensity at 900 nM after 24 hrs by Alexa fluor 488/DAPI-staining based confocal microscopic analysis relative to untreated control; format: functional
Procedure, shortened: (§4)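 Immunofluorescence: HeLa cells treated 24 h, probed with Bcl-2, Bcl-xl or Bax primary antibodies and Alexa Fluor 488 secondary, nuclei counterstained with DAPI; confocal green intensity quantified relative to control.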

HeLa [10] = assay: Induction of morphological changes in mitochondria of human HeLa cells assessed as reduction in mitochondrial area at 500 nM after 3 hrs by laser confocal microscopic analysis relative to untreated control
Procedure, shortened: (§5)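 Mitochondrial morphology: HeLa cells given 500 nM compound for 3 h, mitochondria visualized by confocal imaging (controls stained with MitoTracker Green); fragmentation scored and average mitochondrial area quantified against control.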

HeLa [11] = assay: Decrease in Bcl-2 expression in human HeLa cells at 900 nM after 24 hrs by Western blot analysis relative to control; format: functional; procedure, shortened: as §3
HeLa [12] = assay: Decrease in Bcl-2 expression in human HeLa cells assessed as fold change in fluorescent intensity at 900 nM after 24 hrs by Alexa fluor 488/DAPI-staining based confocal microscopic analysis relative to untreated control; format: functional; procedure, shortened: as §4
HeLa [13] = assay: Induction of ROS generation in human HeLa cells assessed as fold change in fluorescent intensity at 500 to 800 nM after 24 hrs by H2DCF-DA staining-based fluorescence microscopic analysis relative to untreated control; format: functional
Procedure, shortened: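 ROS read-out: HeLa cells treated with compound, then incubated with H2DCFDA; green fluorescence imaged by fluorescence/confocal microscopy and intensity quantified versus control.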

HeLa [14] = assay: Induction of morphological changes in mitochondria of human HeLa cells assessed as mitochondrial fragmentation at 500 nM after 3 hrs by mito-tracker green dye based laser confocal microscopic analysis; procedure, shortened: as §5
HeLa [15] = assay: Increase in Bax expression in human HeLa cells assessed as fold change in fluorescent intensity at 900 nM after 24 hrs by Alexa fluor 488/DAPI-staining based confocal microscopic analysis relative to untreated control; format: functional; procedure, shortened: as §4
HeLa [16] = assay: Induction of apoptosis in human HeLa cells assessed as late apoptotic cells at 900 nM after 24 hrs by APC-AnnexinV/7-AAD staining based flow cytometric analysis (reference value: 2.3%); format: functional; procedure, shortened: as §1
HeLa [17] = assay: Induction of cell cycle arrest in human HeLa cells assessed as accumulation of cells at G0/G1 phase at 900 nM after 24 hrs by RNase/PI-staining based flow cytometric analysis (reference value: 47.43%); format: functional
HeLa [18] = assay: Induction of apoptosis in human HeLa cells assessed as necrotic cells at 900 nM after 24 hrs by APC-AnnexinV/7-AAD staining based flow cytometric analysis (reference value: 1.1%); format: functional; procedure, shortened: as §1
[19] = Drug uptake in mitochondria of human HeLa cells at 150 nM incubated for 20 mins by mito-tracker green dye based laser confocal microscopic analysis; format: ADME; settings: 0.15 µM
Procedure, shortened: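 HeLa cells exposed to compound at 150 nM for 20 min, mitochondria then stained with MitoTracker Green; colocalization by confocal laser scanning microscopy with intensity scatter plots and z-stack maximum projections.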

HEK293 = assay: Cytotoxicity against HEK293 cells assessed as reduction in cell viability after 24 hrs by MTT assay; format: cell-based; settings: Homo sapiens, HEK293, 24 h
HeLa [20] = assay: Induction of apoptosis in human HeLa cells assessed as reduction in caspase-3 expression at 900 nM after 24 hrs by Western blot analysis relative to control; format: functional; procedure, shortened: as §2
HeLa [21] = assay: Induction of cell cycle arrest in human HeLa cells assessed as accumulation of cells at G2/M phase at 900 nM after 24 hrs by RNase/PI-staining based flow cytometric analysis (reference value: 33.91%); format: functional
[22] = Cytotoxicity against HEK293 cells assessed as cell viability at 5 uM after 24 hrs by MTT assay relative to control; format: cell-based; settings: human, read-out: Activity
HeLa [23] = assay: Induction of mitochondrial damage in human HeLa cells assessed as opening of MPTP by measuring fold increase in fluorescence intensity at 800 nM after 24 hrs by Calcein AM/CoCl2 based confocal microscopic analysis relative to control; settings: Mitochondria
Procedure, shortened: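 HeLa cells treated 24 h, then loaded with Calcein AM plus CoCl2; live cells imaged by confocal microscopy and green fluorescence intensity quantified against untreated control.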

HeLa [24] = assay: Decrease in Bcl-xl expression in human HeLa cells at 900 nM after 24 hrs by Western blot analysis relative to control; format: functional; procedure, shortened: as §3
HeLa [25] = assay: Induction of apoptosis in human HeLa cells assessed as viable cells at 900 nM after 24 hrs by APC-AnnexinV/7-AAD staining based flow cytometric analysis (reference value: 96.4%); format: functional; settings: read-out: Activity; procedure, shortened: as §1
HeLa [26] = assay: Cytotoxicity against human HeLa cells assessed as reduction in cell viability after 24 hrs by MTT assay

COc1ccc(-c2cc(OC)c(/C=C/C3=[N+](C)c4ccccc4C3(C)C)[nH]2)cc1OC
pIC50 (HeLa [1]): 5.35 to 6.04 | inhibition (HeLa [1]): Dose-dependent effect

COc1cc(-c2cc3ccccc3o2)[nH]c1/C=C/C1=[N+](C)c2ccccc2C1(C)C
pIC50 (HeLa [1]): 5.35 to 6.04 | inhibition (HeLa [1]): Dose-dependent effect

COc1cc(-c2cc3ccccc3s2)[nH]c1/C=C/C1=[N+](C)c2ccccc2C1(C)C
pIC50 (HeLa [1]): 5.35 to 6.04 | inhibition (HeLa [1]): Dose-dependent effect

COc1cc(-c2cccc(OC)c2OC)[nH]c1/C=C/C1=[N+](C)c2ccccc2C1(C)C
pIC50 (HeLa [1]): 5.35 to 6.04 | inhibition (HeLa [1]): Dose-dependent effect

COc1cc(OC)cc(-c2cc(OC)c(/C=C/C3=[N+](C)c4ccccc4C3(C)C)[nH]2)c1
pIC50 (HeLa [1]): 5.35 to 6.04 | inhibition (HeLa [1]): Dose-dependent effect

CCc1c2c(nc3ccc(O)cc13)-c1cc3c(c(=O)n1C2)COC(=O)[C@]3(O)CC
Activity (HeLa [2]): inactive

CC(=O)O[C@H]1C(=O)[C@@]2(C)[C@H]([C@H](OC(=O)c3ccccc3)[C@]3(O)C[C@H](OC(=O)[C@H](O)[C@@H](NC(=O)c4ccccc4)c4ccccc4)C(C)=C1C3(C)C)[C@]1(OC(C)=O)CO[C@@H]1C[C@@H]2O [PACLITAXEL]
viability at 10 µM (HeLa [3]): 68.7%

COc1cc(-c2ccco2)[nH]c1/C=C/C1=[N+](C)c2ccccc2C1(C)C
pIC50 (HeLa [1]): 5.35 to 6.04 | inhibition (HeLa [1]): Dose-dependent effect

COc1cc(-c2cc3ccccc3[nH]2)[nH]c1/C=C/C1=[N+](C)c2ccccc2C1(C)C.[I-]
pIC50 (HeLa [1]): 6.01 | inhibition (HeLa [1]): Dose-dependent effect | Activity (HeLa [4]): 4.68% | Activity (HeLa [5]): 0% | fold change (FC) (HeLa [6]): 1.9 | Activity (HeLa [7]): 6.42% | fold change (FC) (HeLa [8]): 3.6 | fold change (FC) (HeLa [9]): 10.1 | fold change (FC) (HeLa [10]): 3.4 | fold change (FC) (HeLa [11]): 6.4 | fold change (FC) (HeLa [12]): 8.5 | fold change (FC) (HeLa [13]): 16.1 | Activity (HeLa [14]): Active | fold change (FC) (HeLa [15]): 2.1 | Activity (HeLa [16]): 99.5% | Activity (HeLa [17]): 67.96% | Activity (HeLa [18]): 0.4% | Drug uptake [19]: Active | pIC50 (HEK293): 5.59 | fold change (FC) (HeLa [20]): 3.5 | Activity (HeLa [21]): 16.79% | viability at 24 h, 5 µM [22]: 24% | fold change (FC) (HeLa [23]): 3.6 | fold change (FC) (HeLa [24]): 4 | viability at 0.9 µM (HeLa [25]): 0.1%

COc1cc(-c2ccc3c(c2)OCO3)[nH]c1/C=C/C1=[N+](C)c2ccccc2C1(C)C
pIC50 (HeLa [1]): 5.35 to 6.04 | inhibition (HeLa [1]): Dose-dependent effect

COc1ccc(OC)c(-c2cc(OC)c(/C=C/C3=[N+](C)c4ccccc4C3(C)C)[nH]2)c1
pIC50 (HeLa [1]): 5.35 to 6.04 | inhibition (HeLa [1]): Dose-dependent effect

COc1ccc(-c2cc(OC)c(/C=C/C3=[N+](C)c4ccccc4C3(C)C)[nH]2)c(OC)c1
pIC50 (HeLa [1]): 5.35 to 6.04 | inhibition (HeLa [1]): Dose-dependent effect

COc1cc(-c2ccc3ccccc3c2)[nH]c1/C=C/C1=[N+](C)c2ccccc2C1(C)C
pIC50 (HeLa [1]): 5.35 to 6.04 | inhibition (HeLa [1]): Dose-dependent effect

COc1cc(-c2ccc[nH]2)[nH]c1/C=C/C1=[N+](C)c2ccccc2C1(C)C
pIC50 (HeLa [1]): 5.35 to 6.04 | inhibition (HeLa [1]): Dose-dependent effect

COc1cccc2c1C(=O)c1c(O)c3c(c(O)c1C2=O)C[C@@](O)(C(=O)CO)C[C@@H]3O[C@H]1C[C@H](N)[C@H](O)[C@H](C)O1 [DOXORUBICIN]
pIC50 (HeLa [26]): 5.70

COc1ccc2[nH]c(-c3cc(OC)c(/C=C/C4=[N+](C)c5ccccc5C4(C)C)[nH]3)cc2c1.[I-]
pIC50 (HeLa [1]): 6.04 | inhibition (HeLa [1]): Dose-dependent effect | Activity (HeLa [4]): 3.47% | Activity (HeLa [5]): 0% | fold change (FC) (HeLa [6]): 2 | Activity (HeLa [7]): 13.52% | fold change (FC) (HeLa [8]): 4.1 | fold change (FC) (HeLa [9]): 8.4 | fold change (FC) (HeLa [10]): 2.6 | fold change (FC) (HeLa [11]): 9.3 | fold change (FC) (HeLa [12]): 5.7 | fold change (FC) (HeLa [13]): 22.4 | Activity (HeLa [14]): Active | fold change (FC) (HeLa [15]): 2.4 | Activity (HeLa [16]): 98.7% | Activity (HeLa [17]): 63.94% | Activity (HeLa [18]): 1% | Drug uptake [19]: Active | pIC50 (HEK293): 5.58 | fold change (FC) (HeLa [20]): 3.7 | Activity (HeLa [21]): 15% | viability at 24 h, 5 µM [22]: 25% | fold change (FC) (HeLa [23]): 3.9 | fold change (FC) (HeLa [24]): 5.6 | viability at 0.9 µM (HeLa [25]): 0.3%

COc1cc(-c2cccs2)[nH]c1/C=C/C1=[N+](C)c2ccccc2C1(C)C
pIC50 (HeLa [1]): 5.35 to 6.04 | inhibition (HeLa [1]): Dose-dependent effect

COc1cc(-c2ccccc2)[nH]c1/C=C/C1=[N+](C)c2ccccc2C1(C)C
pIC50 (HeLa [1]): 5.35 to 6.04 | inhibition (HeLa [1]): Dose-dependent effect

COc1cc(-c2c(OC)cccc2OC)[nH]c1/C=C/C1=[N+](C)c2ccccc2C1(C)C
pIC50 (HeLa [1]): 5.35 to 6.04 | inhibition (HeLa [1]): Dose-dependent effect

COC1=CC(c2cc3ccccc3[nH]2)=N/C1=C\c1[nH]c(C)cc1C [OBATOCLAX]
viability at 10 µM (HeLa [3]): 70.3%
